RGS4 block: inhibitors of human RGS4; AID 463165; HEK293 M3R/RGS4 inducible, Fluo-4 calcium flux; stronger effect = higher value; triggered by carbachol at its EC20; P49798; B-score at 10 µM; 310,000 compounds, 0.45% hits;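 active = B-score, a plate-corrected calcium signal, over three deviations above library mean, with baseline fluorescence within five deviations of library mean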;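 also: RGS4 expression induced by doxycycline in cells with stable M3 receptor; B-score is computed from the integrated fluorescence ratio over baseline after carbachol; higher B-score means a larger calcium signal and so more RGS4 inhibition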
Target sequence (P49798 whole entry, looked up): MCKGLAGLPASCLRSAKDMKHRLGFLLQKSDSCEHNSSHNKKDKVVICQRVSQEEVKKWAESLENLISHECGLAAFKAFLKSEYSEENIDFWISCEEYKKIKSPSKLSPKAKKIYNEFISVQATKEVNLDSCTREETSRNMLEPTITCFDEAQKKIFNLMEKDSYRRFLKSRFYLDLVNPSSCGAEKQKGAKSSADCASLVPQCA
RGS4 act: potentiators or activators of RGS4 | B-score at 10 µM | 310,000 compounds, 0.92% hits | HEK293 M3R/inducible RGS4, carbachol calcium flux Fluo4; stronger effect = lower value;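 active = B-score of the integrated calcium signal more than 4 SD below the library mean, with starting fluorescence not abnormally high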;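 also: negative B-score means reduced calcium response which marks RGS4 activation or potentiation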
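Also added: carbachol at ECmax as muscarinic agonist stimulus; Assay system: HEK293 cells with stable M3R and inducible RGS4; Timing: overnight RGS4 induction, 30 min dye load 37 °C, 20 min compound RT; Measured by: Fluo4-AM (2 µM) calcium-flux fluorescence, kinetic read.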
MrgX1 PAM: allosterically activates human MrgX1 receptor signaling; AID 588675; MrgX1-HEK293, Fluo-4 calcium flux, FDSS; stronger effect = higher value; B-score at 10 µM; 310,000 compounds, 0.63% hits;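 active = plate-corrected calcium response at least 3 library SD above typical, normal starting fluorescence, not activating the receptor alone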;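 also: compound read alongside a low EC10 to EC30 dose of BAM8-22 agonist; peak minus trough fluorescence over baseline measured at the second addition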
Target sequence (Q96LB2 whole entry, looked up): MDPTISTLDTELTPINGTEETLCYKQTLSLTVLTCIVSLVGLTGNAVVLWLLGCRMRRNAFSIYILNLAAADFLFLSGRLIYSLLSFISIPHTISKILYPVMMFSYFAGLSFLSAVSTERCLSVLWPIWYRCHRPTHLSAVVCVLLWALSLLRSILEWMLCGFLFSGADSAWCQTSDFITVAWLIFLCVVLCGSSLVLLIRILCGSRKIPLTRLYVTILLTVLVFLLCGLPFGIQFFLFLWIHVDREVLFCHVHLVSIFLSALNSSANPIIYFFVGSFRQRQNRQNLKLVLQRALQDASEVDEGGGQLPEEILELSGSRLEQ
MrgX1 antag: antagonists of human MrgX1 receptor | 310,000 compounds, 1.3% hits | B-score at 10 µM | AID 588676 | Q96LB2 | MRGX1-HEK293 calcium flux, Fluo-4, BAM8-22 antagonism; stronger effect = lower value;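 active = calcium-response B-score plate-corrected more than 3 library SD below zero, starting fluorescence within 5 deviations, no agonist response on first addition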;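 also: peak minus trough fluorescence over baseline after final BAM8-22 challenge near maximal dose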
MrgX1 ag: agonists of human MrgX1 receptor. 310,000 compounds, 0.44% hits. B-score at 10 µM. Q96LB2. MrgX1-HEK293 cells, Fluo-4 calcium fluorescence, agonist mode; stronger effect = higher value;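 active = calcium response B-score plate-corrected fluorescence ratio at least 3 library SD, with starting fluorescence B-score inside 5 SD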
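Material: MrgX1-expressing HEK293 cells / Dosing: compound as first of three additions / Incubation: overnight seeding, then 1 h dark dye loading / Signal: Fluo-4 NW calcium fluorescence / Evaluation: B-scored fluorescence response ratio / Benchmarks: positive and negative control wells on each plate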
RGS4 block valid: validation of RGS4 inhibitors; shares compounds with RGS4 block; HEK293 M3R/RGS4, carbachol calcium Fluo-4 fluorescence; carbachol added at its EC20; 0 = buffer wells, 100 = carbachol control; calcium response, % at 10 µM; 1,700 compounds, 65% hits; AID 492999;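 active = duplicate-averaged calcium response above the buffer-only control mean plus 5 SD of those controls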;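 also: integrated fluorescence ratio F max minus min over baseline F0; higher response in RGS4-induced cells means RGS4 inhibition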
M3R Ca ctr: non-induced cell nonspecific activity of RGS4 inhibitors. shares compounds with RGS4 block. HEK293 M3R non-induced, carbachol calcium Fluo-4; submaximal (EC20) carbachol stimulus; buffer wells 0%, carbachol control wells 100%. activity (percent), % at 10 µM. 1,900 compounds, 20% hits. AID 493000; call rule not given here;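 also: RGS4 induction absent so cells express M3R without RGS4; higher means more calcium signal and flags a non-specific hit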
RGS4 inh ctr2: second RGS4 inhibitor counter-screen in uninduced cells lacking carbachol; shares compounds with RGS4 block; HEK293 M3R/RGS4 non-induced, Fluo-4 calcium, no carbachol; normalised: buffer wells 0%, carbachol wells 100%; calcium response (agonist-mode artifact), % at 10 µM; 1,900 compounds, 22% hits;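 active = duplicate-averaged calcium rise in uninduced cells above buffer wells' mean plus 5 SD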
* hit, by the source's call; i = inactive; nt = not tested or not shown. Hits are enriched below; roughly 3.5% of the tested compounds scored in any of these assays.

SMILES	RGS4 block	RGS4 act	MrgX1 PAM	MrgX1 antag	MrgX1 ag	RGS4 block valid	M3R Ca ctr	RGS4 inh ctr2
CCOC(=O)[C@@H]1[C@H]2COc3ccc(Br)cc3[C@H]2N2C(=O)N(c3cccc(Cl)c3)C(=O)[C@]12C	i	i	i	i	i	i	i	i
COc1cc(/C=C2/SC(=S)N(Cc3ccccc3)C2=O)ccc1O	6.43*	i	11.5*	i	i	12.0%*	i	34.5%*
c1ccc(-c2[nH]ncc2CN2CCc3ccccc3C2)cc1	i	i	i	i	i	nt	nt	nt
OCCN1CCN(c2cc(-c3ccccc3)c3ccccc3n2)CC1	i	i	i	i	i	nt	nt	nt
O=[N+]([O-])c1cc(C(F)(F)F)ccc1NCCc1c[nH]c2ccc(O)cc12	12.6*	i	i	i	i	20.0%*	i	i
CCCCN(C)CCCNC(=O)C1CCC(CNS(=O)(=O)c2c(C)cc(C)cc2C)CC1 (configuration not stated)	i	i	i	i	i	nt	nt	nt
Cc1ccc(NC(=O)C(C)Sc2nnc(C)n2CC2CCCO2)cc1 (configuration not stated)	4.71*	i	nt	nt	nt	5.0%*	i	i
COc1ccc(C2=C(C=O)Cc3ccccc3O2)cc1	i	i	i	i	i	nt	nt	nt
CCOC(=O)[C@H]1[C@H]2COc3cc(OC)ccc3[C@@H]2N2C(=O)N(c3cccc(Cl)c3)C(=O)[C@@]12C	i	i	i	i	i	i	i	i
COc1ccc(C)cc1NC(=O)CSc1nc2ccccc2nc1N1CCCC1	i	i	i	i	i	nt	nt	nt
COc1ccc(C2=NN(CC(=O)NCc3ccco3)C(=O)CC2)cc1	i	i	i	i	i	nt	nt	nt
CCC1(C)Cc2ccccc2-c2nc(NCCCO)[nH]c(=O)c21 (configuration not stated)	i	i	i	i	i	nt	39.0%*	i
O=C(Nc1ccccc1)C(Cl)C(=O)c1ccccc1 (configuration not stated)	9.06*	i	i	i	i	30.5%*	38.0%*	i
O=c1[nH]c(-c2ccccc2Cl)nc2c1sc(=S)n2-c1ccccc1	5.12*	i	nt	nt	nt	12.0%*	i	i
Cc1ncc(CO)c(/C=N/NC(=O)c2cc3c(s2)CCCC3)c1O	7.17*	i	i	i	i	101.5%*	77.5%*	35.0%*
O=C(Nc1nc(-c2ccc(Oc3ccccc3)cc2)cs1)C1=COCCO1	20.6*	i	i	i	i	32.0%*	42.5%*	i
O=C(CSc1nc2ccccc2c(=O)[nH]1)Nc1ccccc1C(F)(F)F	i	i	i	i	i	nt	nt	nt
COc1ccc(CN(C)CC(=O)Nc2ccccc2-c2ccccc2)c(OC)c1	i	i	i	i	i	nt	nt	nt
Cc1cc(C(=O)CN2C(=O)NC(c3ccccc3)(c3ccccc3)C2=O)c(C)n1Cc1ccco1	7.5*	i	i	i	i	17.0%*	i	i
CC(=O)NC1(C(=O)O)CCCC1	i	i	i	i	i	nt	nt	nt
COc1cc(OC)c(OC)cc1NC(=O)CC1COc2ccccc2O1 (configuration not stated)	i	i	i	i	i	nt	nt	nt
COc1ccc(OC)c(NC(=O)CCN2CC(C)OC(C)C2)c1 (configuration not stated)	i	i	i	i	i	nt	nt	nt
CCC(c1nnnn1Cc1ccco1)N(Cc1cc2cc(C)cc(C)c2[nH]c1=O)CC1CCCO1 (configuration not stated)	5.81*	i	i	i	i	i	i	i
O=C(c1ccco1)N1CCN(c2ncnc3scc(-c4ccc(F)cc4)c23)CC1	i	i	i	i	i	nt	nt	nt
Cc1ccccc1N1CCN(C2CCCN(C(=O)c3ccccn3)C2)CC1 (configuration not stated)	i	i	i	i	i	nt	nt	nt
SMILES	RGS4 block	RGS4 act	MrgX1 PAM	MrgX1 antag	MrgX1 ag	RGS4 block valid	M3R Ca ctr	RGS4 inh ctr2
Fc1ccc(N2CCN(Cc3cn[nH]c3-c3ccccc3)CC2)cc1	i	i	i	i	i	nt	i	i
O=C(Nc1ccc2nc3n(c(=O)c2c1)CCCCC3)c1c(F)ccc([N+](=O)[O-])c1F	5.16*	i	i	i	37.3*	33.0%*	i	12.0%*
O=C(Nc1ccc2c(c1)CCCN2C(=O)c1ccco1)c1cc([N+](=O)[O-])ccc1Cl	i	i	i	i	i	nt	nt	nt
CCN1CC=C2C(C#N)=C(N)C(C#N)(C#N)[C@H](c3cccc(OC)c3OC)[C@H]2C1	i	i	i	i	i	nt	nt	nt
O=C1c2ccccc2CN1CCSC(=S)N1CCOCC1	6.49*	i	i	i	i	i	i	i
O=C(Nc1nnc(SCc2ccc(F)cc2)s1)c1ccccn1	i	i	nt	nt	nt	nt	nt	nt
Nc1cc(=O)[nH]c(=O)n1CCc1ccccc1	i	i	i	i	i	nt	nt	nt
N#CC1=C(N)N=C(SCc2cccc3ccccc23)C(C(N)=O)C12CCCCC2 (configuration not stated)	5.9*	i	i	i	i	16.5%*	i	i
COc1ccccc1NS(=O)(=O)c1cccc(NC(=O)Cc2cccs2)c1	i	i	i	i	i	nt	nt	nt
COC(=O)Cc1cc(C)cc2c(=O)cc(-c3ccoc3)oc12	i	i	i	i	i	nt	nt	nt
CNC(=O)c1cc(Nc2nnc(-c3ccc(C)c(S(N)(=O)=O)c3)c3ccccc23)ccc1OC	i	i	i	i	i	nt	nt	nt
CN(C)c1ccc(CNC2CC(C)(C)NC(C)(C)C2)cc1	i	i	i	i	i	nt	nt	nt
CCC1(CC)Cc2ccccc2-c2nc(NCCCO)[nH]c(=O)c21	37.4*	i	i	i	i	71.0%*	53.0%*	7.5%*
Cc1ccc2cc(CN(C(=O)c3ccco3)c3ccccc3)c(=O)[nH]c2c1	5.37*	i	i	i	i	i	i	i
CC(C)[C@H](NC(=O)c1ccco1)C(=O)OCC(=O)c1ccc2c(c1)NC(=O)CO2	i	i	i	i	i	nt	nt	nt
CCN(CC)C(=O)/C(=C\c1ccc(Br)cc1)NC(=O)c1ccccc1OC	i	i	i	i	i	nt	nt	nt
